The full list was thinned out, with hits kept by preference.
CHOP inh = inhibitors of CHOP induction in ER stress response; CHO-K1 CHOP-promoter luciferase, tunicamycin-induced, 15-18 h; inhibition, % at 10 µM; 220,000 compounds, 3.8% hits;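 active = compounds that reduced the stress-induced luciferase reporter signal by more than about 70% of percent inhibition, limit read from the data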;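 also: 0% = tunicamycin plus vehicle and 100% = wells without tunicamycin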
UPR CHOP act = apoptotic UPR (CHOP) activation | CHO-CHOP luciferase reporter, luminescence; percent of tunicamycin response over DMSO baseline | activation, % at 10 µM | 330,000 compounds, 0.34% hits;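 active = at 10 µM dose, activation of 40% or more, normalized to positive control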;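 also: 100% = tunicamycin at 10 µg/mL and 0% = DMSO alone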
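Evaluation: % reporter activation, DMSO baseline versus tunicamycin full activation; System: CHO-CHOP luciferase reporter cell line; Input: 500 cells/well; Incubation: 6 h compound treatment, 37 °C; Measured by: Steady-Glo luciferase luminescence; Dosing: one dose, 10 µM in 0.5% DMSO; Buffer or medium: F12 medium, 10% FBS; Benchmarks: positive tunicamycin 10 µg/mL, negative DMSO alone.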
T cruzi repl = T. cruzi replication inhibition; T. cruzi beta-gal in NIH3T3, luminescence, 90 h; inhibition, % (no concentration beside the values); 300,000 compounds, 1.4% hits; AID 1885;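 active = mean inhibition across valid replicates above about 55%, limit read from the data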;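 also: signal also drops with host cell toxicity which is not excluded here; 0% = plate median of DMSO wells and 100% = zero luminescence signal; higher percent means less beta-gal luminescence so fewer parasites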
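assay system = mouse NIH/3T3 fibroblasts infected with β-gal-expressing T. cruzi Tulahuen C4 | input = 5,000 NIH/3T3 host cells per well | buffer or medium = DMEM plus 2% FBS | timing = 3 h host attachment, then at least 90 h co-culture | measured by = GalScreen luminescence, 60 min | evaluation = luminescence reflecting intracellular parasite burden, expressed as percent inhibition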
Lmaj promast = inhibitors of Leishmania major promastigote growth | inhibition, % at 10 µM | AID 1063 | Leishmania major promastigotes, resazurin fluorescence viability | 200,000 compounds, 9% hits; in the data active = inhibition above about 50%;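 also: promastigotes grown with compound for 44 hours at 28 °C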
Dynein transport = dynein cargo transport inhibition; 3617.4 mouse cells, GR-EGFP nuclear translocation imaging; test concentration mostly 20 µM; stimulated with dexamethasone, 1 µM; stronger effect = lower value; z-score, hits read low; 220,000 compounds, 0.47% hits;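 active = plate z-score of nuclear minus cytoplasmic receptor signal below a set negative limit, without overly bright fluorescence or cell loss, cut at about -3.5 in these data, passing the limit was not always enough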;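 also: z-score of nuclear minus cytoplasmic ring GR-EGFP intensity difference per well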
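Medium: Induction medium lacking tetracycline, stripped serum | Probe or stimulus: 1.0 µM final dexamethasone stimulus | Schedule: 48 h induction, then 1 h compound, then 30 min agonist, 37 °C | Signal: Automated 10x imaging of fixed Hoechst-stained cells | Evaluation: Per-cell GR-EGFP intensity, nucleus versus surrounding cytoplasmic ring, well-averaged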
XBP1 UPR activ = adaptive UPR (XBP1) activation; 330,000 compounds, 0.33% hits; AID 463104; activation, % at 20 µM; CHO-XBP1 luciferase reporter, IRE1-XBP1 UPR activation, luminescence; percent of tunicamycin response, DMSO as zero;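 active = versus positive control, 20 µM dose yields 30% or more activation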;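 also: 100% = tunicamycin at 10 µg/mL and 0% = DMSO only wells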
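Signal: luciferase luminescence; Assay system: CHO-XBP1 luciferase reporter cells; Amount: one thousand reporter cells per well; Dosing: 20 µM single concentration, DMSO 1%; Benchmarks: high control tunicamycin 10 µg/mL final, low control DMSO vehicle only; Schedule: 6 h compound exposure at 37 °C, 5% CO2; Evaluation: percent activation relative to tunicamycin reference.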
* = called active by the depositor; . = not tested or not shown.

SMILES	CHOP inh	UPR CHOP act	T cruzi repl	Lmaj promast	Dynein transport	XBP1 UPR activ
COc1cc(C)c(S(=O)(=O)NOCc2ccccc2)c(C)c1C	.	1.6	24.6	.	.	-4.0
Cc1cc(C(=O)CSc2nnc(-c3ccc(F)cc3)o2)c(C)n1CC1CCCO1 (configuration not stated)	92.7*	-0.1	3.2	1.9	-1.37	-5.5
O=C(CCc1nc(-c2ccc(F)cc2)no1)Nc1cccc(C(=O)NC2CC2)c1	.	0.9	.	.	.	-1.9
O=C(COc1ccc(C(=O)c2ccccc2)cc1)NC1CCCCCC1	45.4	0.6	-3.5	62.3*	1.94	1.9
CC1C/C(=N/NC(=O)c2ccc(CSc3nc4ccccc4[nH]3)cc2)CC(C)(C)C1 (configuration not stated)	75.3*	1.6	11.3	39.4	-0.482	-1.6
O=S(=O)(c1cccc(NC(=S)N2CCN(c3ccc(F)cc3)CC2)c1)C(F)F	36.0	-0.5	-22.8	1.7	0.0421	2.1
Cc1ccc(Cl)cc1NC(=S)N1CCCCCC1	.	0.7	.	.	.	-3.3
O=C(Nc1ccc2c(c1)C(=O)N(CC1CCCO1)C2=O)c1ccc(Cl)c(Cl)c1 (configuration not stated)	91.0*	1.8	8.1	-0.2	-0.158	0.8
Cc1c(C#N)c(O)n(CCO)c(=O)c1N=Nc1ccc2c(c1)COC2=O	94.2*	30.6	10.4	.	-0.159	-1.8
NC(=O)c1ccc(SCC(=O)NC2CCCCC2)c([N+](=O)[O-])c1	11.3	-0.4	3.6	8.0	-0.263	-1.5
O=C(CSc1ncccn1)NCc1cccs1	-19.0	0.7	5.7	-4.5	0.9	-0.7
S=C(NCCN1CCOCC1)Nc1ccc(Cl)c(Cl)c1	-14.6	-0.9	-6.2	54.8*	-1.28	-1.1
COc1ccc(C(Nc2ccccn2)c2c(NC(=O)c3ccco3)sc(C)c2C)cc1 (configuration not stated)	13.6	-2.3	63.1*	25.2	0.334	-1.1
O=C(CN1CCN(S(=O)(=O)c2ccc(Br)cc2)CC1)Nc1ccccc1F	33.0	-2.0	14.0	23.3	1.04	3.8
CCN(c1ccc2c(c1)OCO2)S(=O)(=O)c1cc(Br)cc2c1N(C(C)=O)CC2	46.0	-0.8	63.5*	33.0	-0.593	-1.7
CCOC(=O)C1(CCOc2ccccc2)CCN(Cc2ccc(C)o2)CC1	-0.2	0.2	27.4	73.5*	-0.181	-3.7
Cn1nc(C(F)(F)F)c(-c2ccc(Br)cc2)c1NC(=O)Nc1ccc(F)cc1F	76.8*	1.2	47.4	.	0.267	-2.6
O=C(COC(=O)CCSc1ccccc1)Nc1ccc(F)cc1Cl	60.9	0.6	-7.3	53.4*	0.0181	4.5
CCOC(=O)[C@H]1[C@H]2COc3ccccc3[C@@H]2N2C(=O)CNC(=O)[C@@]12C	.	0.2	.	.	.	0.2
Cc1sc2nc(CN3CCOCC3)nc(NS(=O)(=O)c3cc(Cl)ccc3Cl)c2c1C	.	-0.8	.	.	.	0.1
CC1(CCc2ccccc2)NC(=O)N(CC(=O)Nc2ccc(OC(F)F)cc2)C1=O (configuration not stated)	.	2.2	.	.	.	-0.4
Cc1ccc(C=Nc2ccccc2C#N)s1	16.4	6.7	-14.6	-6.2	-0.654	-1.7
O=C(CNC(=O)c1ccc(S(=O)(=O)N2CCCC2)cc1)N/N=C/c1ccco1	6.9	-2.1	-3.5	19.9	0.811	-2.3
O=C(Nc1ccccc1)Nc1nnc(CSCc2ccccc2Cl)s1	90.2*	0.0	24.7	-5.1	0.399	-2.4
CSc1ccc(C(=O)C2CCCN(Cc3cccn3-c3cccnc3)C2)cc1 (configuration not stated)	18.2	0.0	29.8	85.2*	0.0737	-1.4
SMILES	CHOP inh	UPR CHOP act	T cruzi repl	Lmaj promast	Dynein transport	XBP1 UPR activ
CCOc1ccc(-c2nnc(NC(=O)c3ccc(OCC(C)C)c(OC)c3)o2)cc1	90.8*	4.1	17.7	98.1*	1.52	5.0
CCNS(=O)(=O)c1ccc(CCC(=O)N2CCN(C(=O)OCC)CC2)cc1	.	1.6	-6.4	.	.	-4.2
O=C(Nc1ncc(Cc2ccccc2Cl)s1)C1=NCCN1	0.1	0.4	-0.1	72.8*	0.776	0.8
COCCN=c1scc(-c2ccccc2)n1/N=C/c1c[nH]c2ccccc12	72.7*	3.4	-8.2	13.0	-0.582	2.9
COc1ccc(-n2cc3c(-c4cccc(Br)c4)nnc(C)c3n2)cc1	-8.2	1.1	40.6	58.6*	-0.31	6.8
O=C(COc1ccc2c(c1)OCO2)Nc1cccc(F)c1	.	2.9	-0.9	.	.	0.6
CCCN1CCN(C(=S)NCc2ccc(Cl)cc2)CC1	19.0	1.4	8.3	81.0*	-0.211	6.0
O=C(Nc1ccc(C(=O)Oc2ccccc2)c(O)c1)c1ccccc1	33.8	3.7	-23.1	-8.1	-0.828	3.8
CCC(c1nnnn1Cc1ccc2c(c1)OCO2)N1CCN(c2ccc(F)cc2)CC1 (configuration not stated)	33.0	-0.7	2.3	18.9	-0.925	-3.1
C=CCn1c(SCc2ccc(C(=O)O)cc2)nc2sc(C)c(C)c2c1=O	18.7	1.9	-1.8	.	-0.0351	0.8
c1ccc(-c2nc3nc4ccccc4nc3n2Cc2ccco2)cc1	14.7	2.2	4.8	5.1	-0.851	2.2
NS(=O)(=O)c1cccc(NC(=O)CN2C(=O)C(=O)N(Cc3ccccc3)C2=O)c1	.	0.4	.	.	.	-4.2
C=CC[n+]1c(-c2ccc(OC)cc2)csc1NNC(=O)Nc1ccccc1	52.1	1.8	48.8	6.8	-0.975	-3.5
O=C(COC(=O)CCSc1ccccc1Cl)Nc1ccc(F)cc1F	71.8*	1.3	-6.2	-6.5	-1.18	-5.4
CCOC(=O)NC(=O)/C(C#N)=C(/C)N(C)C	-1.7	0.7	-4.5	-10.1	0.372	-2.1
Cc1nc2cc(-c3ccccc3)nn2c(C)c1CCC(=O)N1CCN(c2ccccc2)CC1	58.5	-4.0	49.1	86.7*	-0.723	-4.2
CCOc1nc(Nc2ccc(F)cc2)nc(N2CCN(c3ccc(OC)cc3)CC2)n1	63.4	0.5	41.1	70.3*	-0.693	-1.9
O=C(/C=C/c1ccc([N+](=O)[O-])s1)N1CCCCC1	-43.9	1.2	0.1	98.4*	0.0722	-6.7
O=C(Nc1ccccc1F)c1ccc([N+](=O)[O-])s1	0.2	1.8	65.4*	100.3*	0.306	1.3
O=C(Cn1c(=O)oc2cc(S(=O)(=O)N3CCCC3)ccc21)N1CCN(c2ccccc2F)CC1	.	0.7	-0.5	.	.	-0.1
CCN(CC)S(=O)(=O)c1cc(C)ccc1SC	9.9	1.8	8.1	-2.6	-0.566	-0.2
O=C(Nc1ncc(Cc2ccc(Cl)cc2Cl)s1)c1ccc([N+](=O)[O-])cc1	59.1	1.6	25.9	53.2*	-0.346	2.4
Cc1cc(NC(=O)CN(C)CC(=O)Nc2ccc(F)c(F)c2F)no1	.	-1.8	.	.	.	-3.1
OCCNCc1c(OCc2ccc(Cl)cc2)ccc2ccccc12	.	1.0	25.1	.	.	-1.9
Cc1ccc[n+](C(C)C(=O)c2ccc(-c3ccccc3)cc2)c1 (configuration not stated)	14.9	1.1	1.6	98.1*	-0.773	1.8
